Activity calls are given as the source filed them.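 Rule for the calls, unless noted: active = viability loss from added drug above about 55%, and viability with drug at most 40%, in both replicates (limit read from the data, passing the limit was not always enough); inconclusive = both conditions met in only one replicate; inactive = neither replicate meets both conditions.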
Tests used:
[1] = Her2 expression decrease, cell viability multiplex – SKBR3 breast tumor cells, AlphaScreen, ATP viability, primary screen (AID 461;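 active = Her2 level under about 52% in both replicate screens, with viability over 70% of control, limit read from the data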;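 for Her2 level: lower value means less Her2 protein in the cells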;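 for viability: percent of carrier control wells set as 100% viability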); settings: SKBR3 Her2 protein level, 18-24 h, measured here: SKBR3 viability, ATP luminescence, at 10 µM
[2] = target: Receptor tyrosine-protein kinase erbB-2 (Homo sapiens) (UniProt P04626); experiment: as above; settings: 18-24 h, at 10 µM, stronger effect = lower value
[3] = reduced viability of SK-BR-3 breast cancer cells – cell-based, 24 h, human, pilot screen (AID 572;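 active = viability at or below 10% of carrier control in both of two separate runs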;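 note: compound exposure lasted between 18 and 24 h rather than exactly 24 h; 100% = carrier-treated control wells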); settings: SK-BR-3 viability, CellTiter-Glo luminescence, at 10 µM, stronger effect = lower value
[4] = HUVEC growth inhibition – cell-based, human, primary screen (AID 575;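 active = viability at or below 30% in both replicate assays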;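 note: 100% = median of untreated cell wells with 0.1% DMSO on each plate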); settings: HUVEC proliferation, CellTiter-Glo luminescence, 72 h; at 10 µM; stronger effect = lower value
In short: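 material = primary HUVEC, no more than 12 passages | input = 1250 cells per well | controls = vehicle and MePR control wells | measured by = CTG luminescence | times = 72 h compound incubation | format = collagen-coated 384-well format | read-out = % viability vs DMSO wells | doses = single 10 µM dose, 0.1% DMSO, from 5x medium stock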

[5] = H69AR cell proliferation blockers – human, duplicate replicates, primary screen (AID 580;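 active = viability at or under a set limit in both replicates, limit being median viability minus 3 SD, cut at about 48% in these data, passing the limit was not always enough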;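 note: 100% = mean luminescence of untreated wells and 0% = no signal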); settings: H69AR lung tumor cells viability, ATP luminescence, 72 h; at 10 µM; stronger effect = lower value
[6] = MRP1 drug-resistance reversers in H69AR cells – cell-based, doxorubicin co-treatment, pilot screen (AID 601); settings: CellTiter-Glo, 72 h, at 10 µM; for differential viability (reversal): stronger effect = higher value
[7] = yeast transport mutant growth inhibition pilot in 384-well plates, post-Golgi transport modulator project (AID 636; in the data active = inhibition above about 31%); settings: absorbance 615 nm, about 18 h, stronger effect = higher value
[8] = growth suppression of yeast trafficking mutant, preliminary HTS, modulators of trafficking downstream of Golgi apparatus project, 1536-format plate, OD 615 nm (AID 637; in the data active = inhibition above about 30%); settings: yeast transport mutant growth, absorbance 615 nm, 18 h; stronger effect = higher value
[9] = H69AR cells + 2 uM doxorubicin, measured here: viability with 2 uM doxorubicin, stronger effect = lower value
[10] = H69AR cells, compound alone cytotoxicity

Sequence of Receptor tyrosine-protein kinase erbB-2 (Homo sapiens) (P04626 whole entry, looked up): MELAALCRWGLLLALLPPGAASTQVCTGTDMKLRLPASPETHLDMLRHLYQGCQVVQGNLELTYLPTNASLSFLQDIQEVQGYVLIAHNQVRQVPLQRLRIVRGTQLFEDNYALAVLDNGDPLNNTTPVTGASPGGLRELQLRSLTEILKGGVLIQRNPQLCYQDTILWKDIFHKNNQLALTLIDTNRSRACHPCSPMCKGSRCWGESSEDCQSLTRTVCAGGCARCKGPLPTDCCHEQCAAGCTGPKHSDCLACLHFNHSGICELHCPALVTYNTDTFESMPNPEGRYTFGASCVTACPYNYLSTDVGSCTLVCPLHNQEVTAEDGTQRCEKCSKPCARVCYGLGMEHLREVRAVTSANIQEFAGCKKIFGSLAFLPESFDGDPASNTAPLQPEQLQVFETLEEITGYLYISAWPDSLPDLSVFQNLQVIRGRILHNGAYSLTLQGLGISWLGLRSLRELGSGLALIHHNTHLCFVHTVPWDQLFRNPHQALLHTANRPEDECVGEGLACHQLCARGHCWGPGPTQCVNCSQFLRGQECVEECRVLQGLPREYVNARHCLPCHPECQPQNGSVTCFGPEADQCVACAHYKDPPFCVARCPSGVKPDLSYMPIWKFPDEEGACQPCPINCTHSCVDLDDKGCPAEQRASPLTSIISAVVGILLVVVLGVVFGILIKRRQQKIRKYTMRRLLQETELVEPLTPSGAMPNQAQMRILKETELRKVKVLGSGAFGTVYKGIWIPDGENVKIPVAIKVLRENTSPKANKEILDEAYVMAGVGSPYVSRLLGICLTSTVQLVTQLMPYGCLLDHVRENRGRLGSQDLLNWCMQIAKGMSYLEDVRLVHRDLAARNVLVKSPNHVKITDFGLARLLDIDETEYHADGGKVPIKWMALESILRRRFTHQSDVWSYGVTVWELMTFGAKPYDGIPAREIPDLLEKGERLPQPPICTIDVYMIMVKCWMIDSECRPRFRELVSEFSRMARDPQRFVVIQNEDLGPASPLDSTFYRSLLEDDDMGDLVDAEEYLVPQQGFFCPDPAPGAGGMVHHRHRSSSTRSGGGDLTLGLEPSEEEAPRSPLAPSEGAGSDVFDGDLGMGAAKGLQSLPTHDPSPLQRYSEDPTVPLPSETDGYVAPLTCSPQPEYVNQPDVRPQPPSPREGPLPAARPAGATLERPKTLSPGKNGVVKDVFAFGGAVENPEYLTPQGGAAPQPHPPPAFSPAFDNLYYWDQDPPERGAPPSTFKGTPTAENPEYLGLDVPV

Row | SMILES | viability [1] [%] | Her2 level [2] | viability [3] | viability [4] | viability [5] | differential viability (reversal) ([6]; H69AR cells + 2 uM doxorubicin) | viability [6, 9] [%] | viability [6, 10] [%] | inhibition [7] | inhibition [8]
1 | Cc1ccc(C)c(NC(=O)c2ccc3c(c2)N(Cc2ccc(F)cc2)C(=O)CS3=O)c1 (stereo not given) | 85.5 | 102% (inactive) | 85.5% (inactive) | 95.2% (inactive) | 97.1% (inactive) | 3.96% (inactive) | 93.1 | 97.1 | -1.6% (inactive) | -0.66% (inactive)
2 | CCC1CCCN1Cn1cnc2c([nH]c3ccc(OC)cc32)c1=O (stereo not given) | 104 | 90% (inactive) | 104% (inactive) | 111% (inactive) | 91.3% (inactive) | 1.38% (inactive) | 89.9 | 91.3 | -5.6% (inactive) | 2.42% (inactive)
3 | O=C(c1ccccc1-c1ccccc1)N1CCN(c2ccccn2)CC1 | 69.5 | 93% (inactive) | 69.5% (inactive) | 58.8% (inactive) | 16% (active) | -57.7% (inactive) | 73.7 | 16 | -6.76% (inactive) | -4.75% (inactive)
4 | Cc1ccc(-n2nnnc2SCC(=O)c2cc(C)n(-c3cc(C)on3)c2C)cc1 | 91 | 83% (inactive) | 91% (inactive) | 88.5% (inactive) | 65.4% (inactive) | -28.2% (inactive) | 93.6 | 65.4 | -2.86% (inactive) | 1.11% (inactive)
5 | COc1cc2c(cc1OC)-c1cc(Nc3ccc4c(c3)OCCO4)nc(=O)n1CC2 | 91.5 | 82.5% (inactive) | 91.5% (inactive) | 63.2% (inactive) | 71.2% (inactive) | -6.86% (inactive) | 78.1 | 71.2 | -0.91% (inactive) | -4.17% (inactive)
6 | COc1cc(S(=O)(=O)N2CCC(N3CCCCC3)CC2)ccc1-n1cnnn1 | 92.5 | 108% (inactive) | 92.5% (inactive) | 98.3% (inactive) | 98% (inactive) | 8.69% (inactive) | 89.3 | 98 | -3.78% (inactive) | -6.35% (inactive)
7 | COC(=O)C(C)Sc1nc2c(c(=O)n(C)c(=O)n2C)n1Cc1cccc(C)c1 (stereo not given) | 97.5 | 86.5% (inactive) | 97.5% (inactive) | 79.7% (inactive) | 91.5% (inactive) | 8.71% (inactive) | 82.8 | 91.5 | -0.26% (inactive) | -0.32% (inactive)
8 | C=CCn1c(SCc2ccc(C#N)cc2)nnc1-c1cccc(Cl)c1 | 95.5 | 86% (inactive) | 95.5% (inactive) | 102% (inactive) | 80.2% (inactive) | -3.84% (inactive) | 84 | 80.2 | -2.21% (inactive) | -0.17% (inactive)
9 | Cc1csc2nc(CNC(=O)c3ccco3)cn12 | 86 | 102% (inactive) | 86% (inactive) | 95.6% (inactive) | 112% (inactive) | 13.9% (inactive) | 98.5 | 112 | -1.2% (inactive) | -4.35% (inactive)
10 | Cn1nc(C(=O)Nc2cccc(C(F)(F)F)c2)ccc1=O | 95.5 | 92% (inactive) | 95.5% (inactive) | 107% (inactive) | 91.5% (inactive) | 6.87% (inactive) | 84.7 | 91.5 | -3.29% (inactive) | 1.45% (inactive)
11 | CC1=C(C(=O)NC2CCC(C)CC2)C2(CCC(C)CC2)OC1=O (stereo not given) | 112 | 84% (inactive) | 112% (inactive) | 96.2% (inactive) | 90.4% (inactive) | -3.75% (inactive) | 94.1 | 90.4 | -2.27% (inactive) | -5.25% (inactive)
12 | NC(=O)COC(=O)c1ccc(S(=O)(=O)N2CCCCCC2)cc1 | 93 | 104% (inactive) | 93% (inactive) | 92.8% (inactive) | 88% (inactive) | -2.85% (inactive) | 90.9 | 88 | -2.82% (inactive) | -7.67% (inactive)
13 | C=CCn1c(C)cc(C(=O)CSc2nc3ccccc3o2)c1C | 108 | 72.5% (inactive) | 108% (inactive) | 81.2% (inactive) | 95.6% (inactive) | 10% (inactive) | 85.6 | 95.6 | -2.84% (inactive) | -3.33% (inactive)
14 | COc1ccc(C(=O)N(CCCO)Cc2cc3c(C)ccc(C)c3[nH]c2=O)cc1OC | 90.5 | 95% (inactive) | 90.5% (inactive) | 113% (inactive) | 95.1% (inactive) | 12.2% (inactive) | 82.9 | 95.1 | -5.06% (inactive) | 2.46% (inactive)
15 | Cc1csc2nc(CSc3ccc(Cl)cc3)cn12 | 97.5 | 78% (inactive) | 97.5% (inactive) | 80.9% (inactive) | 88.2% (inactive) | 15.9% (inactive) | 72.3 | 88.2 | -5.87% (inactive) | 3.77% (inactive)
16 | COC(=O)CSc1cc(C)nc(NC(C)=O)n1 | 93.5 | 83.5% (inactive) | 93.5% (inactive) | 102% (inactive) | 101% (inactive) | 6.47% (inactive) | 94.2 | 101 | -3.92% (inactive) | -0.95% (inactive)
17 | Cc1cc(C)nc(N2CCCC(C(=O)Nc3nc4ccc(S(C)(=O)=O)cc4s3)C2)n1 (stereo not given) | 80.5 | 90% (inactive) | 80.5% (inactive) | 79.5% (inactive) | 83.7% (inactive) | -9.45% (inactive) | 93.2 | 83.7 | 0% (inactive) | 10.8% (inactive)
18 | O=C(CCN1CCc2ccccc2C1)Nc1ccc2c(c1)OCO2 | 88.5 | 94% (inactive) | 88.5% (inactive) | 84.4% (inactive) | 87.1% (inactive) | -18.3% (inactive) | 105 | 87.1 | -4.4% (inactive) | 0.81% (inactive)
19 | CC(=O)c1cc(Cl)ccc1OC(=O)c1ccco1 | 106 | 92.5% (inactive) | 106% (inactive) | 95.3% (inactive) | 89.2% (inactive) | -3.25% (inactive) | 92.5 | 89.2 | -0.65% (inactive) | -4.43% (inactive)
20 | Cc1cc(C)n2cc(CSCc3ccco3)nc2n1 | 97 | 83% (inactive) | 97% (inactive) | 113% (inactive) | 95.2% (inactive) | 8.73% (inactive) | 86.4 | 95.2 | -7.16% (inactive) | 0.83% (inactive)
21 | Cc1ccc(-c2nnn(CC(=O)N(CC3CCCO3)C(C(=O)NC(C)(C)C)c3ccc(F)cc3)n2)o1 (stereo not given) | 106 | 96% (inactive) | 106% (inactive) | 100% (inactive) | 101% (inactive) | 3.52% (inactive) | 97.4 | 101 | -1.07% (inactive) | -4.03% (inactive)
22 | Cc1nnc(SCC(=O)N2CC(=O)Nc3ccccc32)n1-c1ccccc1 | 93 | 90% (inactive) | 93% (inactive) | 102% (inactive) | 97% (inactive) | 2.75% (inactive) | 94.3 | 97 | -4.53% (inactive) | 4.84% (inactive)
23 | COc1ccc(-c2nc(C#N)c(N3CCN(c4ccccc4)CC3)o2)cc1 | 94.5 | 98.5% (inactive) | 94.5% (inactive) | 94.7% (inactive) | 105% (inactive) | 11.7% (inactive) | 93.8 | 105 | -2.05% (inactive) | 3.33% (inactive)
24 | O=C(OCc1ccc2c(c1)OCO2)c1ccc(S(=O)(=O)N2CCCCC2)cc1 | 75.5 | 84% (inactive) | 75.5% (inactive) | 57.9% (inactive) | 81.9% (inactive) | 0.615% (inactive) | 81.3 | 81.9 | -0.77% (inactive) | -2.5% (inactive)
25 | CCOc1cc(S(=O)(=O)Nc2ccccn2)ccc1F | 114 | 110% (inactive) | 114% (inactive) | 108% (inactive) | 101% (inactive) | 7.25% (inactive) | 93.3 | 101 | -4% (inactive) | -5.9% (inactive)
26 | c1ccc(-c2cn3c4c(sc3n2)CCCC4)cc1 | 89 | 76% (inactive) | 89% (inactive) | 46% (inactive) | 39.9% (active) | -25.4% (inactive) | 65.2 | 39.9 | -2.37% (inactive) | 1.27% (inactive)
27 | Cc1ccc2[nH]c3c(c2c1)CCc1cn[nH]c1-3 | 132 | 68% (inactive) | 132% (inactive) | 66.4% (inactive) | 38.4% (active) | -18.3% (inactive) | 56.7 | 38.4 | -0.8% (inactive) | -8.23% (inactive)
28 | O=C(CCc1nc2ccccc2[nH]1)Nc1ccc2c(c1)OCO2 | 79 | 126% (inactive) | 79% (inactive) | 48.6% (inactive) | 90.8% (inactive) | -2.33% (inactive) | 93.1 | 90.8 | 0.9% (inactive) | -4.33% (inactive)

Source: PubChem BioAssay
